{"source": "ChEMBL document CHEMBL4765242", "about": "“Novel Triapine Derivative Induces Copper-Dependent Cell Death in Hematopoietic Cancers” (J Med Chem, 2019)", "key": {"[1]": {"experiment": "Selectivity index, ratio of IC50 for HUVEC to IC50 for human MV4-11 cells", "format": "toxicity", "details": "HUVEC and MV4-11 cells, read-out: Ratio IC50"}, "MV4-11 [2]": {"system": "MV4-11", "experiment": "Antitumor activity against human MV4-11 cells xenografted in BALB/c nude mouse assessed as tumor growth inhibition at 30 mg/kg, po BID administered via gavage by caliper method", "format": "functional, organism-based", "method_in_brief": "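MV4;11 leukemia cells transplanted into mice; 30 mg/kg given orally twice daily, controls given vehicle. Tumor volume calculated from tumor width and length; body weight followed over 14 days of dosing.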"}, "[3]": {"experiment": "Toxicity in BALB/c nude mouse xenografted with human MV4-11 cells assessed as effect on body weight at 30 mg/kg, po BID administered via gavage for 14 days", "format": "organism-based", "details": "in vivo, 336 h, time 14 day", "method_in_brief": "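Mice bearing MV4;11 leukemia xenografts received 30 mg/kg orally twice daily; control mice received vehicle. Host body weight was monitored over 14 days of treatment.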"}, "MV4-11 [4]": {"system": "MV4-11", "experiment": "Induction of cell death in human MV4-11 cells assessed as reduction in cell viability at 50 nM measured after 48 hrs in presence of Nec-1 by cell-titer-Glo luminescent cell viability assay", "format": "functional, cell-based"}, "MV4-11 [5]": {"system": "MV4-11", "experiment": "Cytotoxicity against human MV4-11 cells assessed as reduction in cell viability pretreated with 5 mM ROS scavenger N-acetyl-L-cysteine followed by compound treatment measured after 48 hrs by cell-titer-Glo luminescent cell viability assay", "format": "functional, cell-based", "method_in_brief": "(§1)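 MV4;11 cells pretreated with a ROS scavenger (BHA 100 μM, BHT 100 μM, α-tocopherol 10 μM, NAC 0.5 or 5 mM), then exposed to compound; viability read by CellTiter-Glo luminescence.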"}, "MV4-11 [6]": {"system": "MV4-11", "experiment": "Cytotoxicity against human MV4-11 cells assessed as reduction in cell viability pretreated with 10 uM ROS scavenger alpha-tocopherol followed by compound treatment and measured after 48 hrs by cell-titer-Glo luminescent cell viability assay", "format": "functional, cell-based", "method_in_brief": "as §1"}, "MV4-11 [7]": {"system": "MV4-11", "experiment": "Induction of ROS generation in human MV4-11 cells assessed as increase in mitochondrial ROS level at 50 nM incubated for 4 to 8 hrs by MitoSox red dye based flow cytometry analysis", "format": "functional, cell-based", "details": "time 4-8 hrs", "method_in_brief": "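MV4;11 cells in 6-well plates given 50 nM compound for 4 or 8 h, then stained with CellROX (intracellular ROS) or MitoSOX (mitochondrial ROS); read by flow cytometry.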"}, "MV4-11 [8]": {"system": "MV4-11", "experiment": "Induction of apoptosis in human MV4-11 cells assessed as late apoptotic cells incubated for 24 hrs by Annexin-V/FITC and propidium iodide staining based flow cytometry (reference value: 9.01 %)", "format": "functional", "method_in_brief": "(§2)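 Cells exposed to compound for 24 h with or without Cu2+, then Annexin V-FITC/propidium iodide double staining and flow cytometry.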"}, "MV4-11 [9]": {"system": "MV4-11", "experiment": "Induction of apoptosis in human MV4-11 cells assessed as early apoptotic cells incubated for 24 hrs by Annexin-V/FITC and propidium iodide staining based flow cytometry (reference value: 0.18 %)", "format": "functional", "method_in_brief": "as §2"}, "MV4-11 [10]": {"system": "MV4-11", "experiment": "Potentiation of copper-induced apoptosis in human MV4-11 cells assessed as late apoptotic cells incubated for 24 hrs in presence of copper by Annexin-V/FITC and propidium iodide staining based flow cytometry (reference value: 9.95 %)", "format": "functional"}, "MV4-11 [11]": {"system": "MV4-11", "experiment": "Induction of reactive oxygen species in human MV4-11 cells assessed as reduction in GSH to GSSG ratio in presence of copper measured at 8 to 24 hrs by GSH/GSSG-glo assay", "format": "functional, cell-based", "details": "time 8-24 hrs", "method_in_brief": "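MV4;11 cells were treated with or without Cu²⁺ and then processed with the GSH/GSSG-Glo kit. The GSH/GSSG ratio was read by luminescence on a microplate reader. Data are representative of two independent experiments.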"}, "MV4-11 [12]": {"system": "MV4-11", "experiment": "Induction of cell death in human MV4-11 cells at 1 to 10000 uM incubated for 48 hrs in presence of 20 uM copper chelator deferoxamine by cell-titer-Glo luminescent cell viability assay", "format": "functional, cell-based", "details": "dose 1-10000 µM, in the assay text read “iron chelator deferoxamine” for “copper chelator deferoxamine”", "method_in_brief": "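MV4;11 cells pretreated with tetrathiomolybdate 10 μM, deferoxamine 20 μM or bathocuproine disulfonate 200 μM, then exposed to compound from 5 μM in a 3-fold dilution series; viability measured.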"}, "MV4-11 [13]": {"system": "MV4-11", "experiment": "Upregulation of TXNIP mRNA expression in human MV4-11 cells at 50 nM incubated for 24 hrs by qRT-PCR analysis", "format": "functional, cell-based", "method_in_brief": "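MV4;11 cells were treated for 24 h, and TXNIP mRNA was quantified by qPCR using two separate TXNIP primer pairs.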"}, "MV4-11 [14]": {"system": "MV4-11", "experiment": "Induction of mitochondrial membrane potential loss in human MV4-11 cells measured at 8 to 24 hrs by JC1 staining based FACScalibur flow cytometry analysis", "format": "functional, cell-based", "details": "time 8-24 hrs", "method_in_brief": "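MV4;11 cells stained with the cationic dye JC-1, then analysed by flow cytometry (FACS) for loss of mitochondrial membrane potential. Data are representative of two independent experiments.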"}, "MV4-11 [15]": {"system": "MV4-11", "experiment": "Induction of mitochondrial stress in human MV4-11 cells assessed as reduction in basal respiration in incubated for 24 hrs in presence of oligomycin/FCCP/antimycin/rotenone by seahorse XF96 analyser based assay", "format": "functional, cell-based"}, "MV4-11 [16]": {"system": "MV4-11", "experiment": "Induction of mitochondrial morphological changes in human MV4-11 cells assessed as reduction in number of cristae after 24 hrs by transmission electron microscopy", "format": "functional, cell-based"}, "MV4-11 [17]": {"system": "MV4-11", "experiment": "Induction of mitochondrial dysfunction in human MV4-11 cells assessed as reduction in mitochondrial oxidative phosphorylation after 24 hrs by seahorse XF96 analyser based assay", "format": "functional, cell-based"}, "KOPN-8": {"system": "KOPN-8", "experiment": "Potency index, ratio of triapine IC50 to test compound IC50 for human KOPN-8 cells assessed as reduction in cell viability incubated for 48 hrs by cell-titer-Glo luminescent cell viability assay", "format": "functional", "method_in_brief": "(§3)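 Cells were exposed to increasing concentrations of triapine or of the test compound in parallel. Viability was read by CellTiter-Glo luminescence 48 h after treatment, relative to vehicle-treated cells. IC50 was fitted by non-linear regression to a standard sigmoidal dose-response model, and the index was taken from the two IC50s.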"}, "SEM cells": {"system": "SEM cells", "experiment": "Potency index, ratio of triapine IC50 to test compound IC50 for human SEM cells assessed as reduction in cell viability incubated for 48 hrs by cell-titer-Glo luminescent cell viability assay", "format": "functional", "method_in_brief": "as §3"}, "RS4-11": {"system": "RS4-11", "experiment": "Potency index, ratio of triapine IC50 to test compound IC50 for human RS4-11 cells assessed as reduction in cell viability incubated for 48 hrs by cell-titer-Glo luminescent cell viability assay", "format": "functional", "method_in_brief": "as §3"}, "Jurkat": {"system": "Jurkat", "experiment": "Potency index, ratio of triapine IC50 to test compound IC50 for human Jurkat cells assessed as reduction in cell viability incubated for 48 hrs by cell-titer-Glo luminescent cell viability assay", "format": "functional", "method_in_brief": "as §3"}, "[18]": {"experiment": "Potency index, ratio of triapine IC50 to test compound IC50 for human KYSE20 cells assessed as reduction in cell viability incubated for 48 hrs by cell-titer-Glo luminescent cell viability assay", "format": "functional", "method_in_brief": "as §3"}, "HeLa": {"system": "HeLa", "experiment": "Potency index, ratio of triapine IC50 to test compound IC50 for human HeLa cells assessed as reduction in cell viability incubated for 48 hrs by cell-titer-Glo luminescent cell viability assay", "format": "functional", "method_in_brief": "as §3"}, "NCI-H1838": {"system": "NCI-H1838", "experiment": "Potency index, ratio of triapine IC50 to test compound IC50 for human NCI-H1838 cells assessed as reduction in cell viability incubated for 48 hrs by cell-titer-Glo luminescent cell viability assay", "format": "functional", "method_in_brief": "as §3"}, "NCI-H1650": {"system": "NCI-H1650", "experiment": "Potency index, ratio of triapine IC50 to test compound IC50 for human NCI-H1650 cells assessed as reduction in cell viability incubated for 48 hrs by cell-titer-Glo luminescent cell viability assay", "format": "functional", "method_in_brief": "as §3"}}, "note": "Calls of active or inactive are those of the source. The calls are words filed in the database; no cut-off is given here.", "data": [{"smiles": "COc1cc2nc(N/N=C3\\CCCc4cccnc43)sc2cc1OC", "values": [{"measurement": "selectivity ratio", "setting": "[1]", "value": 257}, {"measurement": "TGI", "setting": "MV4-11 [2]", "value": "Active"}, {"measurement": "Activity", "setting": "[3]", "value": "Non-Toxic"}, {"measurement": "Activity", "setting": "MV4-11 [4]", "value": "Active"}, {"measurement": "IC50", "setting": "MV4-11 [5]", "value": 424, "unit": "nM"}, {"measurement": "IC50", "setting": "MV4-11 [6]", "value": 1.2, "unit": "nM"}, {"measurement": "Activity", "setting": "MV4-11 [7]", "value": "Active"}, {"measurement": "Activity", "setting": "MV4-11 [8]", "value": 14.4, "unit": "%"}, {"measurement": "Activity", "setting": "MV4-11 [9]", "value": 0.47, "unit": "%"}, {"measurement": "Activity", "setting": "MV4-11 [10]", "value": 80.5, "unit": "%"}, {"measurement": "Activity", "setting": "MV4-11 [11]", "value": "Active"}, {"measurement": "Activity", "setting": "MV4-11 [12]", "value": "Active"}, {"measurement": "Activity", "setting": "MV4-11 [13]", "value": "Active"}, {"measurement": "Activity", "setting": "MV4-11 [14]", "value": "Active"}, {"measurement": "Activity", "setting": "MV4-11 [15]", "value": "Active"}, {"measurement": "Activity", "setting": "MV4-11 [16]", "value": "Active"}, {"measurement": "Activity", "setting": "MV4-11 [17]", "value": "Active"}, {"measurement": "Ratio IC50", "setting": "KOPN-8", "value": 10}, {"measurement": "Ratio IC50", "setting": "SEM cells", "value": 10}, {"measurement": "Ratio IC50", "setting": "RS4-11", "value": 10}, {"measurement": "Ratio IC50", "setting": "Jurkat", "value": 10}, {"measurement": "Ratio IC50", "setting": "[18]", "value": 10}, {"measurement": "Ratio IC50", "setting": "HeLa", "value": 10}, {"measurement": "Ratio IC50", "setting": "NCI-H1838", "value": 10}, {"measurement": "Ratio IC50", "setting": "NCI-H1650", "value": 10}]}]}
